A short description of data set [1]: Biodistribution in baboon whole brain at 340 mg, iv after 30 mins. It is filed as ADME, organism-based. Particulars: papio hamadryas, read-out: Drug uptake. In outline: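 Brain PET was acquired for 90 min after i.v. [11C]-labeled drug in anesthetized baboons (ketamine 10 mg/kg i.m.; O2/N2O/isoflurane 1–4%). The whole-brain ROI TAC is reported as %ID/cc. µg/ml was estimated assuming a 20 mg/kg dose, a 17 kg baboon, and that the signal is intact drug. Arterial blood was sampled over 90 min.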

The nature of data set [2]: Biodistribution in baboon plasma at 340 mg, iv after 15 mins. It counts as ADME, organism-based. The settings on record: papio hamadryas, read-out: Drug uptake. In outline: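 Anesthetised baboons (ketamine 10 mg/kg i.m.; oxygen, nitrous oxide and isoflurane 1–4% during scanning) got a micro dose of [11C]-labelled drug i.v. via a radial arm vein; arterial blood was sampled serially over 90 min. Plasma %ID/cc was converted to µg/ml from the listed dose over a 17 kg baboon, assuming the signal is intact drug.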

Data set [3] in a line: Biodistribution in baboon lung at 340 mg, iv after 30 mins. Particulars: papio hamadryas, read-out: Drug uptake. It is filed as ADME, organism-based. In outline: (§1)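 Four anesthetized baboons were given ketamine 10 mg/kg i.m., with anesthesia held on O2, N2O and isoflurane 1–4%. They received a micro dose of the [11C]-labeled drug i.v. via a radial arm vein, followed by torso PET. TACs came from manually drawn organ ROIs and are reported as %ID/cc. µg/ml values were estimated from a 20 mg/kg dose and a 17 kg baboon, assuming the signal is intact drug.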

Data set [4] can be described thus: Biodistribution in baboon kidney cortex at 340 mg, iv after 60 mins. The settings on record: papio hamadryas, read-out: Drug uptake. It is filed as ADME, organism-based. The essentials:
as §1

Data set [5] in a line: Biodistribution in baboon whole brain at 340 mg, iv after 60 mins. It counts as ADME, organism-based. Particulars: papio hamadryas, read-out: Drug uptake. In outline: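 Baboons were anesthetized with ketamine 10 mg/kg i.m., then maintained on O2, N2O and isoflurane 1–4%. The [11C]-labeled drug was given i.v. as a micro dose through a radial arm vein. PET was acquired for 90 min. Whole-brain ROI time-activity curves were read in %ID/cc, and µg/ml was estimated assuming a 20 mg/kg dose, a 17 kg baboon and signal from intact drug.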

Data set [6] in a line: Biodistribution in baboon kidney medulla at 340 mg, iv after 90 mins. It is filed as ADME, organism-based. Particulars: papio hamadryas, read-out: Drug uptake. In outline: as §1
A short description of data set [7]: Biodistribution in baboon lung at 340 mg, iv after 90 mins. It counts as ADME, organism-based. Particulars: papio hamadryas, read-out: Drug uptake. In outline:
as §1

A short description of data set [8]: Biodistribution in baboon heart at 340 mg, iv after 90 mins. It counts as ADME, organism-based. Particulars: papio hamadryas, read-out: Drug uptake. In outline: as §1
A short description of data set [9]: Biodistribution in baboon liver at 340 mg, iv after 15 mins. It is filed as ADME, organism-based. Particulars: papio hamadryas, read-out: Drug uptake. In outline:
as §1

Data set [10] is described as follows: Biodistribution in baboon liver at 340 mg, iv after 30 mins. The settings on record: papio hamadryas, read-out: Drug uptake. It is filed as ADME, organism-based. The essentials: as §1
Data set [11] can be described thus: Biodistribution in baboon lung at 340 mg, iv after 15 mins. Particulars: papio hamadryas, read-out: Drug uptake. It is filed as ADME, organism-based. In outline: as §1
The nature of data set [12]: Biodistribution in baboon kidney cortex at 340 mg, iv after 15 mins. The settings on record: papio hamadryas, read-out: Drug uptake. It is filed as ADME, organism-based. The essentials:
as §1

A short description of data set [13]: Biodistribution in baboon plasma at 340 mg, iv after 30 mins. Particulars: papio hamadryas, read-out: Drug uptake. It counts as ADME, organism-based. In outline:
(§2)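 Anaesthetised baboons received [11C]-labelled drug i.v. (radial arm vein) by PET protocol. Arterial blood was drawn from a popliteal catheter every 5 s for 2 min, then at 2–90 min. Plasma activity is given as %ID/cc. µg/ml values were estimated from the human daily dose per kg scaled to a 17 kg baboon, assuming signal comes from intact drug.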

Data set [14] is described as follows: Biodistribution in baboon liver at 340 mg, iv after 90 mins. It is filed as ADME, organism-based. Particulars: papio hamadryas, read-out: Drug uptake. The essentials: as §1
Data set [15] is described as follows: Biodistribution in baboon kidney medulla at 340 mg, iv after 30 mins. It counts as ADME, organism-based. The settings on record: papio hamadryas, read-out: Drug uptake. The essentials:
as §1

Data set [16] is described as follows: Biodistribution in baboon heart at 340 mg, iv after 15 mins. It is filed as ADME, organism-based. The settings on record: papio hamadryas, read-out: Drug uptake. In outline: as §1
Data set [17] is described as follows: Biodistribution in baboon whole brain at 340 mg, iv after 90 mins. It counts as ADME, organism-based. The settings on record: papio hamadryas, read-out: Drug uptake. In outline: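 Brain PET ran 90 min after i.v. [11C]-labelled drug in anaesthetised baboons. Whole-brain regions of interest gave time-activity curves in %ID/cc. µg/ml values were estimated from baboon weight (17 kg) and the recommended human daily dose per kg, assuming signal comes from intact drug.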

The nature of data set [18]: Biodistribution in baboon kidney cortex at 340 mg, iv after 30 mins. Particulars: papio hamadryas, read-out: Drug uptake. It counts as ADME, organism-based. In outline:
as §1

Data set [19] can be described thus: Biodistribution in baboon plasma at 340 mg, iv after 90 mins. It is filed as ADME, organism-based. The settings on record: papio hamadryas, read-out: Drug uptake. The essentials:
as §2

Data set [20] can be described thus: Biodistribution in baboon lung at 340 mg, iv after 60 mins. It counts as ADME, organism-based. The settings on record: papio hamadryas, read-out: Drug uptake. In outline: as §1
A short description of data set [21]: Biodistribution in baboon plasma at 340 mg, iv after 60 mins. It is filed as ADME, organism-based. The settings on record: papio hamadryas, read-out: Drug uptake. In outline: as §2
Data set [22] is described as follows: Biodistribution in baboon heart at 340 mg, iv after 30 mins. The settings on record: papio hamadryas, read-out: Drug uptake. It is filed as ADME, organism-based. In outline: as §1
The nature of data set [23]: Biodistribution in baboon kidney cortex at 340 mg, iv after 90 mins. It is filed as ADME, organism-based. The settings on record: papio hamadryas, read-out: Drug uptake. The essentials: as §1
A short description of data set [24]: Biodistribution in baboon heart at 340 mg, iv after 60 mins. It counts as ADME, organism-based. The settings on record: papio hamadryas, read-out: Drug uptake. The essentials: as §1
Data set [25] is described as follows: Biodistribution in baboon liver at 340 mg, iv after 60 mins. It is filed as ADME, organism-based. Particulars: papio hamadryas, read-out: Drug uptake. The essentials: as §1
A short description of data set [26]: Biodistribution in baboon kidney medulla at 340 mg, iv after 15 mins. It counts as ADME, organism-based. The settings on record: papio hamadryas, read-out: Drug uptake. In outline:
as §1

A short description of data set [27]: Biodistribution in baboon kidney medulla at 340 mg, iv after 60 mins. It counts as ADME, organism-based. Particulars: papio hamadryas, read-out: Drug uptake. The essentials:
as §1

A short description of data set [28]: Biodistribution in ip dosed cat brain. It counts as ADME, organism-based, Felis catus. Particulars: in vivo.
A short description of data set [29]: Biodistribution in human CSF at 108.7 mg, po after 1 hr. The settings on record: read-out: Drug uptake. It is filed as ADME, organism-based, Cerebrospinal fluid.
Data set [30] can be described thus: Biodistribution in human CSF at 8.5 mg/kg, po after 2 hrs. It is filed as ADME, organism-based, Cerebrospinal fluid. Details: dose 8.5 mg/kg, route oral. The settings on record: read-out: Drug uptake.
The nature of data set [31]: Plasma protein binding in baboon. It counts as ADME, cell-free. The settings on record: papio hamadryas, read-out: PPB (converted). The essentials: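 [11C]-labelled drug was incubated 10 min at room temperature in pooled plasma from at least 4 baboons. Total radioactivity was counted, then the sample was ultrafiltered by centrifugation (10 min) and the filtrate counted. Result is expressed as % free fraction in plasma.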

The nature of data set [32]: Lipophilicity, log D of the compound. It counts as physicochemical. The settings on record: octanol/water.

Each structure is given as a SMILES string.

For orientation: logD means lipophilicity at a set pH, counting ionised and neutral species. A low value points to a more hydrophilic compound.

On to `N[11C](=O)c1cnccn1`, for which the concentration at 0.5 h amounted to 21000 ng/mL in data set [1]; 26500 ng/mL in data set [3]; 27000 ng/mL in data set [10]; 14600 ng/mL in [13]; 474000 ng/mL in data set [15]; 16600 ng/mL in data set [18]. The concentration at 0.5 h in data set [22] came to 61500 ng/mL. Moreover, the concentration at 0.25 h in [2] turned out to be 22000 ng/mL; in data set [9], 36100 ng/mL; in data set [11] it was 35000 ng/mL; in data set [12] it was 20500 ng/mL; in data set [16], 67800 ng/mL; in data set [26], 617000 ng/mL. Moreover, the concentration at 1 h in data set [4] was determined as 12600 ng/mL; in data set [5] it was 15700 ng/mL; in data set [20], 22200 ng/mL; in data set [21] it was 11200 ng/mL; in data set [24] it was 57600 ng/mL; in data set [25] it was 22000 ng/mL. For the same compound, in data set [27], the concentration at 1 h came out at 343000 ng/mL. Moreover, the concentration at 1.5 h in data set [6] came out at 229000 ng/mL; in data set [7] it was 18600 ng/mL; in data set [8] it was 59500 ng/mL; in data set [14], 19200 ng/mL; in data set [17], 13700 ng/mL; in [19] it was 9040 ng/mL. In data set [23], the concentration at 1.5 h came out at 9930 ng/mL.
In turn, `NNC(=O)c1ccncc1` [ISONIAZID] returned a Drug uptake in data set [28] of 0.02 µg/g. In data set [29], the concentration at 1 h is 310 ng/mL. In addition, the concentration at 2 h in [30] was found to be 1900 ng/mL. Besides, in data set [31], the fraction unbound was 0.0537.
For `NC(=O)c1cnccn1` [PYRAZINAMIDE], the logD in data set [32] is reported as -0.41. Further, the fraction unbound in [31] is 0.0868.
For the compound `CO[C@H]1/C=C/O[C@@]2(C)Oc3c(C)c(O)c4c(O)c(c(/C=N/N5CCN(C)CC5)c(O)c4c3C2=O)NC(=O)/C(C)=C\C=C\[C@H](C)[C@H](O)[C@@H](C)[C@@H](O)[C@@H](C)[C@H](OC(C)=O)[C@@H]1C` [RIFAMPIN], in data set [31], the fraction unbound was 0.727.
